High-throughput results deposited in PubChem BioAssay by several laboratories.
KCC2 mod: modulates chloride dependent transport by human KCC2. Q9H2X9. B-score of Tl+ flux slope (higher = more flux/activation; lower = inhibition) at 10 µM. 190,000 compounds, 2.2% hits. KCC2 cells, thallium flux FluoZin-2 fluorescence;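 active = thallium flux slope and its plate-corrected score both differing from the plate sample mean at a set confidence after two filtering rounds, in either direction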;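 note: slope of fluorescence scaled to starting intensity during 10 to 20 s after thallium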
MT stabilizer: microtubule stabilization, imaging screen; AID 2205; % tubulin-high responders, % at 10 µM; HeLa tubulin immunostaining HCS, 24 h; share of cells brighter than vehicle mean+2SD; 200,000 compounds, 0.83% hits;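 active = plate Z-score above 3 for both tubulin-high and condensed-nucleus cell shares, with cell loss under 80%, at 10 µM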;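 note: anti alpha tubulin signal scored within the nucleus-defined area of each cell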
Redox H2O2 prof: compounds producing H2O2 with reducing agent – biochemical, NIH compound library profiling, artefact control for MLSCN library redox annotation, primary screen. DTT-dependent redox cycling H2O2, phenol red/HRP absorbance; 100% = 100 µM peroxide control, 0% = buffer. 200,000 compounds, 0.03% hits. activation, % at 10 µM;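 active = activation of at least 50% relative to the plate's high and low controls in the primary single-dose screen; inactive = activation below 50%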;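 note: compound incubated with DTT at 0.8 mM final as the reducing agent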
ROMK primary: modulates human ROMK potassium channel activity; P48048; Tet-inducible ROMK, thallium flux fluorescence; actives lie on both sides; B-score at 10 µM; 130,000 compounds, 2% hits; AID 1918;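 active = signal ratio slope over the read window, or its plate-corrected B-score, at least 3 SD from the plate mean, either direction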;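 note: B-score of the F/F0 ratio slope over 7 to 12 s after thallium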
Target sequence (P48048 whole entry, looked up): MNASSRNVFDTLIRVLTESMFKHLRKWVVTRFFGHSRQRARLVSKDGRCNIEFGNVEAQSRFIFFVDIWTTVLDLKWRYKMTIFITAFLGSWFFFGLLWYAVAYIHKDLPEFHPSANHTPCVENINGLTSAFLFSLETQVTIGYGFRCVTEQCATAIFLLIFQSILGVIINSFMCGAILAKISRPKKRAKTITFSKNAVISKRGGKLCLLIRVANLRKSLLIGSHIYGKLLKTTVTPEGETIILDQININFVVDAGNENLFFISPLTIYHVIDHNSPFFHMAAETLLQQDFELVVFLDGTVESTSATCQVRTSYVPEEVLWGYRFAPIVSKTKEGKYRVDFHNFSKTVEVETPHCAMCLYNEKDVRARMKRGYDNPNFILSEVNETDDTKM
b-catenin transl: modulators of beta-catenin nuclear translocation. AID 1665. HeLa beta-catenin nuclear translocation, immunofluorescence imaging. nuclear translocation activity, % at 5 µM. 190,000 compounds, 0.3% hits;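 active = nuclear translocation activity above 50% at 5 µM, with a well cell count of 50 or more; inconclusive = wells under 50 cells across six images, flagged as toxic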;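 note: per-cell ratio of nuclear to cytoplasmic median beta-catenin stain intensity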
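System: HeLa cells, endogenous beta-catenin; compound dosing: 5 µM primary single dose, 0.1% DMSO, 0.02–20 µM confirmation series; incubation: 24 h compound exposure at 37°C, 5% CO2; signal: beta-catenin immunofluorescence imaging with DAPI; evaluation: % activation, nuclear-to-cytoplasmic median beta-catenin signal ratio per cell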
ROMK retest: confirmation of human ROMK potassium channel modulators; normalized thallium flux (F/F0 slope) at 10 µM; 3,000 compounds, 54% hits; ROMK thallium flux, fluorescence ratio; hits give low values; shares compounds with ROMK primary;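 active = Flux at 10 µM at least 3 SD below or above vehicle control mean in one or both replicates; inconclusive = no clear call, values can overlap the other calls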
A number is an active result; i = inactive; ? = inconclusive; nt = no result given. In the library only some 3.7% were active in any assay of this set; here they are far more common.

SMILES	KCC2 mod	MT stabilizer	Redox H2O2 prof	ROMK primary	b-catenin transl	ROMK retest
COc1ccccc1N(C)S(=O)(=O)c1ccc(C(=O)OCC(=O)N2CCCCCC2)cc1	i	i	i	i	i	nt
Cc1c(Cl)cccc1S(=O)(=O)Nc1ccnn1C	i	nt	nt	nt	i	nt
Cc1ccc(C(=O)Nc2ncc(Cc3ccccc3)s2)o1	i	i	i	i	i	nt
CCCCn1cnc2c(c(-c3ccccc3)c(-c3ccccc3)n2Cc2ccco2)c1=N	i	nt	nt	nt	i	0.03
Cc1ccc(C(=O)NNC(=O)c2ccco2)cc1	i	i	i	i	i	nt
O=P(c1ccccc1)(c1ccccc1)C(O)c1ccco1 (stereo not drawn)	i	i	i	2.2	i	i
CCOCc1nnc(NC(=O)c2c(OC)cccc2OC)s1	nt	i	i	3.3	nt	?
CCOC(=O)c1cnc(-n2nc(C)cc2C)nc1NC	i	i	i	nt	i	nt
CC1C(=O)C(C)C(c2ccc([N+](=O)[O-])cc2)NC1c1ccc([N+](=O)[O-])cc1 (stereo not drawn)	i	nt	i	i	i	nt
COc1ccc(OCC(=O)Nc2ccccc2O)cc1	i	i	i	i	nt	nt
CN(C)c1cc(O)c(C(=S)Nc2ccccc2)c(N(C)C)c1	nt	i	i	-3.3	nt	0.063
CCn1c(C(=O)N2CCC(C(=O)NCCCSC3CCCCC3)CC2)cc2sccc21	i	i	i	nt	nt	?
COc1cccc2sc(Nc3nc(-c4ccccn4)cs3)nc12	nt	i	i	i	i	nt
CC(C)N(CCO)C(=O)CCc1nnc(Cc2cccc(C(F)(F)F)c2)o1	i	i	i	i	i	nt
O=C1CN(C(=O)COC(=O)c2cc(S(=O)(=O)N3CCOCC3)ccc2Cl)c2ccccc2N1	i	nt	nt	nt	i	nt
O=C(NCCc1ccccc1)C(=O)NN=C1CCCC1	i	i	i	2.8	i	i
CCN1/C(=C/C(C)=C/c2sc3ccccc3[n+]2CC)Sc2ccccc21	i	i	i	i	i	nt
CN1C(C(=O)c2ccccc2)=C(N)c2ccccc2S1(=O)=O	i	i	i	3	i	0.066
CCOc1ccc(N(C(=O)Cn2nnc3ccccc32)C(C(=O)NC(C)(C)CC)c2cccn2C)cc1 (stereo not drawn)	i	i	i	nt	i	nt
Cc1ccc(-c2cc(C(=O)N/N=C/c3c[nH]c4ccccc34)n[nH]2)o1	i	i	i	i	i	nt
COCCNC(=O)COc1ccc(C)cc1C(=O)c1cc(C#N)c(=O)n(C2CC2)c1	i	i	i	i	i	nt
Cc1cc(C)cc(OCCNC(=O)C(C)N2C(=O)c3ccccc3C2=O)c1 (stereo not drawn)	i	i	i	2.4	i	i
COc1cccc(NS(=O)(=O)c2ccc(NC(C)=O)cc2)c1	nt	i	i	-2.1	i	i
CC(O)C(NC=C1C(=O)OC(C)(C)OC1=O)C(=O)O (stereo not drawn)	i	i	i	i	i	nt
COc1ccc(C(=O)Nc2ncc3c(n2)CC(c2ccco2)CC3=O)cc1 (stereo not drawn)	i	i	i	-6.48	i	i
SMILES	KCC2 mod	MT stabilizer	Redox H2O2 prof	ROMK primary	b-catenin transl	ROMK retest
O=c1c2ccccc2sn1-c1nccs1	i	i	i	-3.7	i	i
COc1ccc(/C=N/Nc2snc(SC)c2C#N)cc1OC	i	i	i	nt	i	nt
O=C1C=C(NCCOC23CC4CC(CC(C4)C2)C3)C2(CCCCC2)O1	i	i	i	i	i	nt
C/C(=N\NC(=O)COc1ccc(C)cc1[N+](=O)[O-])c1cccs1	i	i	i	-2.6	i	i
COc1ccc(-c2nc(-c3cccc([N+](=O)[O-])c3O)cc(=O)o2)cc1OC	i	i	i	nt	i	nt
CCCCCOC(=O)c1[nH]c2c(c1C)C(=O)CC(c1ccco1)C2 (stereo not drawn)	i	i	i	i	59.1	i
CCn1ncc(C2=NOC(C(=O)NCc3ccccc3)C2)c1C (stereo not drawn)	i	31.1	i	3.09	64.4	i
CC(C)Sc1ncc(S(=O)(=O)c2ccccc2)c(=O)[nH]1	i	i	i	i	i	nt
COc1ccc2[nH]c(=O)c(CN(CC3CCCO3)C(=O)Nc3ccc(F)cc3)cc2c1 (stereo not drawn)	i	i	i	nt	nt	0.0613
Clc1ccccc1OCCCCn1ccnc1	i	i	i	i	i	nt
CCOc1ccc(C(=O)/C=C/Nc2ccc(S(=O)(=O)Nc3onc(C)c3C)cc2)cc1	i	i	i	2.7	i	i
